Data taken from ChEMBL document CHEMBL3045731, “Facile synthesis and herbicidal evaluation of 4H-3,1-benzoxazin-4-ones and 3H-quinazolin-4-ones with 2-phenoxymethyl substituents” (Molecules, 2012).

Assays:
Brassica napus [1] = assay: Herbicidal activity against Brassica napus (oilseed rape) assessed as inhibition of root elongation after 5 days by petri dish culture method; type: functional, organism-based
Brassica napus [2] = assay: Herbicidal activity against Brassica napus (oilseed rape) assessed as inhibition of root growth at 1 mg/L after 5 days by petri dish culture method relative to control; type: functional; conditions: 120 h, read-out: GI
In short: (§1)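 Test solutions were made in DMF, emulsified with Tween 80, and diluted with water, then added to Petri dishes lined with two filter papers. Twenty rape and twenty barnyard grass seeds were incubated 5 days at 23 ± 1 °C, 60 ± 5% humidity, 10 Klux, 12 h/day light. Mean length of 10 roots and 10 stems gave percent inhibition versus distilled-water controls.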

Brassica napus [3] = assay: Herbicidal activity against Brassica napus (oilseed rape) assessed as inhibition of stalk growth at 10 mg/L after 5 days by petri dish culture method relative to control; type: functional; conditions: 120 h, read-out: GI; in short: as §1
Echinochloa crus-galli [4] = assay: Herbicidal activity against Echinochloa crus-galli (barnyard grass) assessed as inhibition of stalk growth at 10 mg/L after 5 days by petri dish culture method relative to control; type: functional; conditions: 120 h, read-out: GI; in short: as §1
Brassica napus [5] = assay: Herbicidal activity against Brassica napus (oilseed rape) assessed as inhibition of stalk growth at 1 mg/L after 5 days by petri dish culture method relative to control; type: functional; conditions: 120 h, read-out: GI; in short: as §1
Echinochloa crus-galli [6] = assay: Herbicidal activity against Echinochloa crus-galli (barnyard grass) assessed as inhibition of stalk growth at 1 mg/L after 5 days by petri dish culture method relative to control; type: functional; conditions: 120 h, read-out: GI; in short: as §1
Brassica napus [7] = assay: Herbicidal activity against Brassica napus (oilseed rape) assessed as inhibition of root growth at 10 mg/L after 5 days by petri dish culture method relative to control; type: functional; conditions: 120 h, read-out: GI; in short: as §1
Echinochloa crus-galli [8] = assay: Herbicidal activity against Echinochloa crus-galli (barnyard grass) assessed as inhibition of root growth at 1 mg/L after 5 days by petri dish culture method relative to control; type: functional; conditions: 120 h, read-out: GI; in short: as §1
Echinochloa crus-galli [9] = assay: Herbicidal activity against Echinochloa crus-galli (barnyard grass) assessed as inhibition of root growth at 10 mg/L after 5 days by petri dish culture method relative to control; type: functional; conditions: 120 h, read-out: GI; in short: as §1

O=c1oc(COc2ccc(Cl)cc2Cl)nc2cc(Cl)ccc12
IC50 (Brassica napus [1]): 11.05 µmol

COc1cc2nc(COc3ccc(Cl)cc3)oc(=O)c2cc1OC
IC50 (Brassica napus [1]): 80.14 µmol

Nn1c(COc2ccc(Cl)cc2Cl)nc2c(Cl)cccc2c1=O
inhibition of growth at 1 µg/mL (Brassica napus [2]): 93.6% | inhibition of growth at 10 µg/mL (Brassica napus [3]): 95.7% | inhibition of growth at 10 µg/mL (Echinochloa crus-galli [4]): 38.1% | IC50 (Brassica napus [1]): 27.23 µmol | inhibition of growth at 1 µg/mL (Brassica napus [5]): 92.3% | inhibition of growth at 1 µg/mL (Echinochloa crus-galli [6]): -7.2% | inhibition of growth at 10 µg/mL (Brassica napus [7]): 98.2% | inhibition of growth at 1 µg/mL (Echinochloa crus-galli [8]): 24.3% | inhibition of growth at 10 µg/mL (Echinochloa crus-galli [9]): 68.5%

COc1cc2nc(COc3ccc(Cl)cc3Cl)n(N)c(=O)c2cc1OC
IC50 (Brassica napus [1]): 167.59 µmol

COc1cc2nc(COc3ccc(Cl)cc3Cl)oc(=O)c2cc1OC
IC50 (Brassica napus [1]): 142.22 µmol

O=c1oc(COc2ccc(Cl)cc2Cl)nc2ccccc12
IC50 (Brassica napus [1]): 10.34 µmol

COc1ccc(Cl)cc1Cl
inhibition of growth at 1 µg/mL (Brassica napus [2]): 91% | inhibition of growth at 10 µg/mL (Brassica napus [3]): 93.6% | inhibition of growth at 10 µg/mL (Echinochloa crus-galli [4]): 76.2% | IC50 (Brassica napus [1]): 6.06 µmol | inhibition of growth at 1 µg/mL (Brassica napus [5]): 89.1% | inhibition of growth at 1 µg/mL (Echinochloa crus-galli [6]): 45.5% | inhibition of growth at 10 µg/mL (Brassica napus [7]): 100% | inhibition of growth at 1 µg/mL (Echinochloa crus-galli [8]): 67.3% | inhibition of growth at 10 µg/mL (Echinochloa crus-galli [9]): 99.1%

Nn1c(COc2ccc(Cl)cc2Cl)nc2ccccc2c1=O
IC50 (Brassica napus [1]): 224.37 µmol

O=c1oc(COc2ccc(Cl)cc2Cl)nc2cccc(Cl)c12
IC50 (Brassica napus [1]): 43.54 µmol

O=c1oc(COc2ccc(Cl)cc2Cl)nc2ccc(Cl)cc12
IC50 (Brassica napus [1]): 10.73 µmol

O=c1oc(COc2ccc(Cl)cc2)nc2ccccc12
IC50 (Brassica napus [1]): 30.37 µmol

Cn1c(COc2ccc(Cl)cc2)nc2cccc(Cl)c2c1=O
IC50 (Brassica napus [1]): 201.13 µmol

O=c1oc(COc2ccc(Cl)cc2)nc2cccc(Cl)c12
IC50 (Brassica napus [1]): 138.24 µmol

Cn1c(COc2ccc(Cl)cc2Cl)nc2c(Cl)cccc2c1=O
inhibition of growth at 1 µg/mL (Brassica napus [2]): 32.3% | inhibition of growth at 10 µg/mL (Brassica napus [3]): -2.4% | inhibition of growth at 10 µg/mL (Echinochloa crus-galli [4]): 0% | inhibition of growth at 1 µg/mL (Brassica napus [5]): -8.8% | inhibition of growth at 1 µg/mL (Echinochloa crus-galli [6]): 1.4% | inhibition of growth at 10 µg/mL (Brassica napus [7]): 44.5% | inhibition of growth at 1 µg/mL (Echinochloa crus-galli [8]): 12.3% | inhibition of growth at 10 µg/mL (Echinochloa crus-galli [9]): 34.6%

O=c1oc(COc2ccc(Cl)cc2)nc2ccc(Cl)cc12
IC50 (Brassica napus [1]): 22.32 µmol
